Bioassay records (PubChem)
Rows were chosen to be rich in hits. Some 2.7% of all compounds tested hit in one or more screens of this group.
MC4R antag cAMP = blocks human MC4R cAMP signaling; MC4R-expressing cells, MTII-stimulated cAMP, LANCE TR-FRET; AID 540295; P32245; 0.48% of 360,000 active; inhibition, % at 6.5 µM;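 active = inhibition above its plate's cutoff, the mean of tested wells on that plate plus 3 SD, cut at about 29% in these data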;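 also: 0% = Melanotan II alone and 100% = Melanotan II plus saturating MCL0020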
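Material: U2OS-MC4R stable cell line | Reagent: Melanotan II challenge after compound preincubation | Doses: One concentration, 6.5 µM nominal | Incubation: 30-min compound preincubation, 1-h Melanotan II challenge, 1-h detection, room temperature | Signal: TR-FRET cAMP assay | Replicates: One well per compound, no replicates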
PG9 Ab binder = binds the HIV-1 gp120 antibody PG9 | 0.43% of 360,000 active | AID 624416 | TR-FRET gp120-PG9 antibody binding | inhibition, % at 6.7 µM; in the data active = inhibition above about 8.5%
NR2E3 ag-1 = agonists of human NR2E3 nuclear receptor; CHO-S Gal4-NCOR/VP16-NR2E3 two-hybrid, luciferase; inhibition of corepressor binding, % at 3.98 µM; 0.35% of 360,000 active; AID 602229;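 active = inhibition above the mean of all tested compounds plus 3 SD, cut at about 70% in these data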;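 also: 0% = DMSO with NR2E3 transfected cells and 100% = cells lacking NR2E3 construct; higher means lower luciferase signal from less NR2E3 corepressor binding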
Target sequence (Q9Y5X4 whole entry, looked up, the tested form may be a part): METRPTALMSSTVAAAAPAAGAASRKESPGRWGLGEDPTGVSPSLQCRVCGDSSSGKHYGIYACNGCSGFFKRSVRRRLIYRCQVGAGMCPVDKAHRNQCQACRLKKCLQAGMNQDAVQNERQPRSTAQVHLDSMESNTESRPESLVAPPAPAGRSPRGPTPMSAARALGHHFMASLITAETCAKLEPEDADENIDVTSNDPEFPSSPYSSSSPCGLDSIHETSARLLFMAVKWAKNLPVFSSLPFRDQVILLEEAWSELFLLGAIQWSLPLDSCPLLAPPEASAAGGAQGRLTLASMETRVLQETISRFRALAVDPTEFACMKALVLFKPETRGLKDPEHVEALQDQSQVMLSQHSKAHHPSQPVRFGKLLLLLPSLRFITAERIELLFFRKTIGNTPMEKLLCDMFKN
NR1D1 modulator = modulates human Rev-erb alpha binding to DNA | P20393 | Rev-erbα–FITC-DNA binding, fluorescence polarization, 90 min | activity, % at 10 µM | 0.79% of 370,000 active | AID 1259318;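 active = activity above about 14%, limit read from the data; passing the limit was not always enough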;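 also: 0% = DMSO wells with 35 nM protein and 100% = DMSO wells with 750 nM protein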
MC4R barr agon = agonists of human melanocortin 4 receptor (MC4R) beta-arrestin; activation, % at 8.9 µM; U2OS MC4R beta-arrestin complementation, luminescence; percent of melanotan II response, DMSO zero; 0.98% of 360,000 active;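 active = activation above a per-plate cutoff, the mean activation of sample wells on that plate plus 3 SD, cut at about 8% in these data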
NR2E3 ag-2 = activates human photoreceptor nuclear receptor NR2E3. AID 2300. GST-NR2E3/biotin-RetCOR TR-FRET, 1536-well. 0.12% of 320,000 active. Q9Y5X4. inhibition of corepressor binding, % at 4.78 µM;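 active = percent inhibition above the cutoff of mean plus 3 SD of all tested compounds, set per screening campaign, cut at about 20% in these data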;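 also: 0% = DMSO wells and 100% = biotin wells as full block of FRET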
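system = GST-tagged NR2E3 plus biotinylated RetCOR corepressor | input = 1.35 nM GST-NR2E3 | also added = 7 nM biotin-RetCOR | schedule = 5 h incubation at 4 °C | measured by = TR-FRET with europium anti-GST and streptavidin-D2, 340 nm excitation | read-out = percent loss of FRET ratio relative to control wells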
MC4R barr conf = human MC4R beta-arrestin agonism confirmation | 31% of 2,400 active | AID 602192 | shares compounds with MC4R barr agon | activation, % at 8.9 µM | U2OS MC4R beta-arrestin recruitment, luminescence; scaled DMSO 0%, Melanotan II 100%;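 active = mean activation across replicates above the hit cutoff set in the earlier primary screen, cut at about 8% in these data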
MOR DOR agonist = counter-screen for MC4R agonists: agonists of mu-delta opioid heterodimer. shares compounds with MC4R barr agon. U2OS PathHunter beta-arrestin, beta-gal luminescence; percent of deltorphin B response, DMSO zero. activation, % at 9.2 µM. 5.8% of 2,400 active. AID 602194;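 active = mean activation across replicates exceeds the hit threshold derived in the earlier primary screen, cut at about 18% in these data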;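 also: 100% = deltorphin B at 0.9 µM final and 0% = DMSO alone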
NR2E3 ag conf = NR2E3 agonism confirmed in two-hybrid assay; shares compounds with NR2E3 ag-1; CHO-S mammalian two-hybrid NR2E3-NCOR, luciferase luminescence; inhibition, % at 3.98 µM; 51% of 2,300 active; AID 624378;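 active = average inhibition above a cutoff equal to the mean inhibition of all tested compounds plus one SD, cut at about 70% in these data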;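 also: 0% = DMSO in NR2E3 cells and 100% = DMSO in cells lacking NR2E3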
VP16 counter = reduces GAL4-VP16 reporter signal in NR2E3 counterscreen | shares compounds with NR2E3 ag-1 | CHO-S GAL4-VP16 luciferase reporter, luminescence | inhibition, % at 3.98 µM | 29% of 2,300 active;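 active = mean inhibition above a cutoff equal to the average over all tested compounds plus one standard deviation, cut at about 70% in these data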;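 also: luciferase from a UAS reporter driven by GAL4-VP16 transactivation; 0% = DMSO with VP16-transfected cells and 100% = DMSO with cells lacking VP16; higher means less reporter light so more repression of VP16 activity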
PG9 bind confirm = PG9 antibody binding, confirmed; shares compounds with PG9 Ab binder; TR-FRET PG9 antibody binding, biochemical; inhibition, % at 6.7 µM; 90% of 1,500 active; in the data active = inhibition above about 9%
PGV04 Ab binding = PGV04 control antibody binding, counter-screen; shares compounds with PG9 Ab binder; TR-FRET PGV04 antibody-gp120 binding, biochemical; inhibition, % at 6.7 µM; 95% of 1,500 active; AID 651604; in the data active = inhibition above about 9.5%
NR1D1 mod conf = Rev-erb alpha (human) modulation, hit confirmation | shares compounds with NR1D1 modulator | Rev-erb alpha FITC-DNA binding, fluorescence polarization, 90 min | activation, % at 25 µM | 61% of 3,000 active | AID 1259319;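 active = activation at or above a set limit, or at least 3 SD above the negative control mean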;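 also: 0% = 35 nM protein with DMSO and 100% = 750 nM protein high control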
* hit, by the source's call; . = not tested or not shown.

SMILES	MC4R antag cAMP	PG9 Ab binder	NR2E3 ag-1	NR1D1 modulator	MC4R barr agon	NR2E3 ag-2	NR2E3 ag conf	VP16 counter	others
O=C(CSc1nnc(-c2cccnc2)o1)NNC(=O)c1ccc(Br)cc1	2.1	-0.1	-8.1	-4.8	-0.8	5.0	.	.
Cc1ccc(NC(=O)C2C3CCCC2C3c2ccccc2)cc1 (centres undefined)	1.1	0.1	-9.6	-1.5	2.6	5.2	.	.
CCSc1nnc(NC(=O)COc2ccc(Cl)cc2)s1	6.7	0.8	6.5	2.2	0.6	1.1	.	.
CC(=O)CSc1ncnc2sc3c(c12)CCCC3	-2.4	0.1	0.2	-4.5	0.1	3.1	.	.
COc1ccc(CNS(=O)(=O)c2cn(C)c(=O)n(C)c2=O)cc1	5.5	-1.7	1.4	-2.0	-1.9	-1.4	.	.
Cc1cccc(OC(=O)NCCOC(=O)N(O)c2ccc(Cl)cc2)c1	-6.9	-0.6	80.8*	0.8	2.1	2.8	83.3*	70.7*
COc1ccc(C(C)=O)cc1COC(=O)c1ccc(OCc2c(C)noc2C)cc1	0.8	6.5	-29.2	16.3*	15.7*	1.9	.	.	MC4R barr conf=9.2*;MOR DOR agonist=3.1;NR1D1 mod conf=12.1
Cc1cccc(CSC(Nc2ccc(F)cc2)=C(C#N)C#N)c1	2.8	-1.1	96.5*	5.8	-1.6	-0.2	98.2*	93.2*
CCOC(CN=c1nc(N(C)C)ss1)OCC	-0.6	1.6	89.1*	-0.3	-2.8	.	17.4	2.8
Cc1ccc(OCC(=O)NNC(=O)C2CCN(c3ncnc4sc(C)c(C)c34)CC2)cc1	2.2	-1.0	-26.9	-2.5	-1.4	-0.2	.	.
CCCCC(=O)N1CCN(c2nc3ccc(Cl)cc3s2)CC1	14.4	-1.2	50.0	-8.3	1.4	3.2	65.6	-0.6
Cc1ccnc(NS(=O)(=O)c2ccc(NS(=O)(=O)c3ccc(Br)cc3)cc2)n1	17.1	0.4	-6.6	-2.5	1.5	-0.6	.	.
CC(=O)N/C(=N/c1nc(C)cc(C)n1)Nc1cc(C)cc(C)c1	0.1	1.8	-2.5	0.3	-2.1	-1.8	.	.
COc1ccc(NC(=O)NCc2ccc3c(c2)OCO3)cc1	19.4	1.6	12.8	5.9	3.2	3.2	.	.
CSc1sc(-c2nnc(SCC(=O)Nc3ccc(Cl)cc3)n2C)c2c1C=CCC2	11.9	29.0*	-3.7	33.2*	15.7*	-2.9	.	.	MC4R barr conf=7.8;MOR DOR agonist=9.3;PG9 bind confirm=37.9*;PGV04 Ab binding=51.9*;NR1D1 mod conf=6.7
O=S(=O)(c1cccc(NC(=S)N2CCN(c3cccc(Cl)c3)CC2)c1)C(F)F	16.7	1.1	54.1	-2.1	7.3	4.8	80.1*	68.6
COc1ccccc1C(=O)NCc1ccc(-c2nc3ccccc3s2)cc1	-1.2	-1.9	8.7	4.7	-0.9	-0.9	.	.
